Data as given in ChEMBL document CHEMBL1152300, “Ligand specificity of constitutive androstane receptor as probed by induced-fit docking and mutagenesis” (J Med Chem, 2008).

Key:
[1] = target: Nuclear receptor subfamily 1 group I member 3 (Mus musculus, UniProt O35627, Y336A); assay: Decrease in steroid receptor coactivator 1 binding to mouse CAR Y336A mutant […] at 10 uM by yeast two-hybrid assay; format: cell-based; conditions: read-out: Activity
Summary of the method: (§1)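 Yeast expressing wild-type or mutant mouse CAR LBD plus SRC-1, selected on SD plates lacking leucine and tryptophan. Pooled colonies treated with DMSO or compound for 3.5 h. β-Galactosidase activity normalized to cell density. Reference is wild-type CAR + SRC-1 with DMSO (=100). Mean ± SD of two independent determinations, each in triplicate.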

[2] = target: T1, Nuclear receptor subfamily 1 group I member 3 (Mus musculus, UniProt O35627); assay: Activation of wild type mouse CAR expressed in HEK293 cells at 2 uM by mammalian one-hybrid assay; format: cell-based; conditions: hek293, 2 µM
T1 sequence (O35627 whole entry): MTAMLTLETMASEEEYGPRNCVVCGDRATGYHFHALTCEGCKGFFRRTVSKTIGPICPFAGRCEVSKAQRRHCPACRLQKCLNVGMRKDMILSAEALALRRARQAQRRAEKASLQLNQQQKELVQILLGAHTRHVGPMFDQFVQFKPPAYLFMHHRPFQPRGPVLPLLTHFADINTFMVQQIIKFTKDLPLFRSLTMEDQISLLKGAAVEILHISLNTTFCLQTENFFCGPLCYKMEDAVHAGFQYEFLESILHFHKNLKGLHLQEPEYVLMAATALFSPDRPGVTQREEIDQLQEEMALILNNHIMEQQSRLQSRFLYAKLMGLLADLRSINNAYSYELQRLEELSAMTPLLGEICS
Summary of the method: (§2)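 GAL4-DBD fused to mouse CAR LBD (residues 118-358), wild-type or point mutant, cotransfected with UASx4-tk-luc reporter and pCMVβ into HEK293 cells. Cells were exposed to final 1 µM, 2 µM or 10 µM test chemical, or 0.1% v/v DMSO, for 24 h after transfection. Luciferase was normalized to β-galactosidase and set against empty GAL4 vector (=1.0). Mean ± standard deviation, three independent experiments.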

[3] = target: Nuclear receptor subfamily 1 group I member 3 (Mus musculus, UniProt O35627, F171A); assay: Enhancement of nuclear co-repressor receptor binding to mouse CAR F171A mutant […] at 10 uM by yeast two-hybrid assay; format: cell-based
Chain of Nuclear receptor subfamily 1 group I member 3 (Mus musculus, UniProt O35627, F171A) (O35627 whole entry F171A, the tested form may be a part): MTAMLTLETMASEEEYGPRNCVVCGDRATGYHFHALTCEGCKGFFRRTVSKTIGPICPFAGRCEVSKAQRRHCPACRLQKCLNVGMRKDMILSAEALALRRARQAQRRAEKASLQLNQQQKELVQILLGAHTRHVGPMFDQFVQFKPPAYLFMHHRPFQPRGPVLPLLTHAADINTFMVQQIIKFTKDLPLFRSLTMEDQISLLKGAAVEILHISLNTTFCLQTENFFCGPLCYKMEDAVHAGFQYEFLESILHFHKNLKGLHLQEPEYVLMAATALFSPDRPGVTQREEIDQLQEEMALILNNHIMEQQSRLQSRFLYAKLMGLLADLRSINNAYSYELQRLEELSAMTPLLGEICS
Summary of the method: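 Yeast two-hybrid assay. Yeast co-expressing wild-type or mutant mouse CAR LBD and the NCoR partner were selected on SD plates lacking leucine and tryptophan. Pooled, amplified colonies were treated with DMSO or test chemical for 3.5 h. β-galactosidase activity was normalized to cell density and referenced to the 10 µM androstenol interaction (=100). Mean ± standard deviation of two determinations, each in triplicate.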

[4] = target: T2, Nuclear receptor subfamily 1 group I member 3 (Mus musculus, UniProt O35627, L253F); assay: Effect on nuclear co-repressor receptor binding to mouse CAR L253F mutant […] at 10 uM by yeast two-hybrid assay; format: cell-based; conditions: read-out: Activity
T2 sequence (O35627 whole entry L253F): as the sequence (O35627 whole entry F171A, the tested form may be a part) above, with A171F, L253F counted along it
Summary of the method: as §1, with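 “NCoR,” for “SRC-1,”, “10 µM androstenol” for “wild-type CAR + SRC-1 with DMSO”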

[5] = target: T3, Nuclear receptor subfamily 1 group I member 3 (Mus musculus, UniProt O35627, F171L); assay: Enhancement of steroid receptor coactivator 1 binding to mouse CAR F171L mutant […] at 10 uM by yeast two-hybrid assay; format: cell-based
T3 sequence (O35627 whole entry F171L, the tested form may be a part): as the sequence (O35627 whole entry F171A, the tested form may be a part) above, with A171L counted along it
Summary of the method: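 Yeast two-hybrid assay. Yeast co-expressing wild-type or mutant mouse CAR LBD and the SRC-1 partner were selected on SD plates lacking leucine and tryptophan. Random colonies were pooled and amplified, then treated with DMSO or test chemical for 3.5 h. β-galactosidase activity was normalized to cell density and set relative to wild-type mCAR + SRC-1 with DMSO (=100). Mean ± standard deviation of two determinations, each in triplicate.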

[6] = target: T3, Nuclear receptor subfamily 1 group I member 3; assay: Decrease in mouse CAR F171L mutant activation expressed in HEK293 cells at 10 uM by mammalian one-hybrid assay; format: cell-based; conditions: read-out: Activity
Summary of the method: (§3)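 GAL4 DBD fused to mouse CAR LBD (residues 118-358), wild type or point mutant, cotransfected with UASx4-tk-luc reporter and pCMVβ into HEK293 cells. Cells cultured with DMSO (0.1% v/v) or compound (final 1, 2 or 10 µM). Lysed 24 h post-transfection. Luciferase normalized to β-galactosidase, expressed relative to empty GAL4 vector (=1.0). Mean ± SD, three independent experiments.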

[7] = target: T4, Nuclear receptor subfamily 1 group I member 3 (Mus musculus, UniProt O35627, H213A); conditions: HEK293, mouse, read-out: Activity
T4 sequence (O35627 whole entry H213A): as the sequence (O35627 whole entry F171A, the tested form may be a part) above, with A171F, H213A counted along it

[8] = target: Nuclear receptor subfamily 1 group I member 3 (Mus musculus, UniProt O35627, T350A); conditions: HEK293, mouse, read-out: Activity
Chain of Nuclear receptor subfamily 1 group I member 3 (Mus musculus, UniProt O35627, T350A) (O35627 whole entry T350A): as the sequence (O35627 whole entry F171A, the tested form may be a part) above, with A171F, T350A counted along it

[9] = target: Nuclear receptor subfamily 1 group I member 3 (Mus musculus, UniProt O35627, S251L); conditions: HEK293, mouse, read-out: Activity
Chain of Nuclear receptor subfamily 1 group I member 3 (Mus musculus, UniProt O35627, S251L) (O35627 whole entry S251L): as the sequence (O35627 whole entry F171A, the tested form may be a part) above, with A171F, S251L counted along it

[10] = target: Nuclear receptor subfamily 1 group I member 3 (Mus musculus, UniProt O35627, L353A); assay: Decrease in nuclear co-repressor receptor binding to mouse CAR L353A mutant […] at 10 uM by yeast two-hybrid assay; format: cell-based; conditions: read-out: Activity
Chain of Nuclear receptor subfamily 1 group I member 3 (Mus musculus, UniProt O35627, L353A) (O35627 whole entry L353A): as the sequence (O35627 whole entry F171A, the tested form may be a part) above, with A171F, L353A counted along it
Summary of the method: as §1, with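 “NCoR,” for “SRC-1,”, “10 µM androstenol” for “wild-type CAR + SRC-1 with DMSO”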

[11] = target: Nuclear receptor subfamily 1 group I member 3 (Mus musculus, UniProt O35627, L212A); assay: Enhancement of steroid receptor co-activator 1 binding to mouse CAR L212A mutant […] at 10 uM by yeast two-hybrid assay; format: cell-based
Chain of Nuclear receptor subfamily 1 group I member 3 (Mus musculus, UniProt O35627, L212A) (O35627 whole entry L212A): as the sequence (O35627 whole entry F171A, the tested form may be a part) above, with A171F, L212A counted along it

[12] = target: T1, Nuclear receptor subfamily 1 group I member 3; assay: Activation of mouse CAR; summary of the method: as §2
[13] = target: Nuclear receptor subfamily 1 group I member 3 (Mus musculus, UniProt O35627, T350M); conditions: HEK293, mouse, read-out: Activity
Chain of Nuclear receptor subfamily 1 group I member 3 (Mus musculus, UniProt O35627, T350M) (O35627 whole entry T350M): as the sequence (O35627 whole entry F171A, the tested form may be a part) above, with A171F, T350M counted along it

[14] = target: T4, Nuclear receptor subfamily 1 group I member 3; conditions: HEK293, mouse, read-out: Activity; remark: listed apart in the source
[15] = target: T3, Nuclear receptor subfamily 1 group I member 3; assay: Decrease in nuclear co-repressor receptor binding to mouse CAR F171L mutant […] at 10 uM by yeast two-hybrid assay; format: cell-based; parameters: scale not given: the % may be the effect or the level left
Summary of the method: as §1, with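 “NCoR,” for “SRC-1,”, “10 µM androstenol” for “wild-type CAR + SRC-1 with DMSO”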

[16] = target: Nuclear receptor subfamily 1 group I member 3 (Mus musculus, UniProt O35627, N175A); assay: Decrease in mouse CAR N175A mutant activation expressed in HEK293 cells at 10 uM by mammalian one-hybrid assay; format: cell-based; conditions: read-out: Activity; summary of the method: as §2
Chain of Nuclear receptor subfamily 1 group I member 3 (Mus musculus, UniProt O35627, N175A) (O35627 whole entry N175A): as the sequence (O35627 whole entry F171A, the tested form may be a part) above, with A171F, N175A counted along it

[17] = target: T5, mouse CAR (NR1I3), wild type (Mus musculus, UniProt O35627); assay: Activation of wild type mouse CAR expressed in HEK293 cells at 1 uM by mammalian one-hybrid assay; format: cell-based; conditions: HEK293 cells expressing wild type mouse CAR, read-out: FC; summary of the method: as §3
T5 sequence (O35627 whole entry): T1 sequence (O35627 whole entry)

[18] = target: T2, Nuclear receptor subfamily 1 group I member 3; conditions: HEK293, mouse, read-out: Activity
[19] = target: T5, mouse CAR (NR1I3), wild type; assay: Activation of wild type mouse CAR expressed in HEK293 cells at 10 uM by mammalian one-hybrid assay; format: cell-based; conditions: HEK293 cells expressing wild type mouse CAR, read-out: FC; summary of the method: as §3
[20] = target: T3, Nuclear receptor subfamily 1 group I member 3; conditions: HEK293, mouse

Chain of Nuclear receptor subfamily 1 group I member 3 (Mus musculus, UniProt O35627, Y336A) (O35627 whole entry Y336A, the tested form may be a part): as the sequence (O35627 whole entry F171A, the tested form may be a part) above, with A171F, Y336A counted along it

Activity [12] | inhibition at 10 µM [13] | inhibition at 10 µM [14] | inhibition at 10 µM [16] | SMILES | inhibition at 10 µM [1] | Activity [2] | Activity [3] | activity at 10 µM [4] | Activity [5] | inhibition at 10 µM [6] | inhibition at 10 µM [7] | inhibition at 10 µM [8] | inhibition at 10 µM [9] | inhibition at 10 µM [10] | Activity [11] | Activity [15] | fold induction at 1 µM [17] | inhibition at 10 µM [18] | fold induction at 10 µM [19] | activity at 10 µM [20]
Active | < 50% | 50% | 50% | COc1ccccc1CC(CC(=O)Cc1ccccc1)OC (stereo unspecified) |  |  |  |  | > 50% |  |  | 50% | < 50% | ≥ 50% | > 150% | >= 50% | 2 | ≥ 50% | 2 | 
Active | 50% | 50% | < 50% | COc1ccc(C(=O)CCCc2ccccc2)cc1 | ≥ 50% |  | >= 50% | < 50% |  |  |  |  |  |  |  |  |  |  |  | < 50%

Continued, compound first:

SMILES | Activity [12] | inhibition at 10 µM [13] | inhibition at 10 µM [14] | inhibition at 10 µM [16] | inhibition at 10 µM [1] | Activity [2] | Activity [3] | activity at 10 µM [4] | Activity [5] | inhibition at 10 µM [6] | inhibition at 10 µM [7] | inhibition at 10 µM [8] | inhibition at 10 µM [9] | inhibition at 10 µM [10] | Activity [11] | Activity [15] | fold induction at 1 µM [17] | inhibition at 10 µM [18] | fold induction at 10 µM [19] | activity at 10 µM [20]
COc1ccc(C(c2ccc(OC)cc2)C(Cl)(Cl)Cl)cc1 [METHOXYCHLOR] |  |  |  |  | ≥ 50% | 40% | >= 50% | < 50% | >= 50% | < 50% | ≥ 50% | 50% | < 50% | ≥ 50% | >= 50% |  |  |  |  | 
C[C@]12CC[C@@H](O)C[C@@H]1CC[C@@H]1[C@@H]2CC[C@]2(C)C=CC[C@@H]12 [ANDROSTENOL] |  |  |  |  |  |  |  |  |  | < 50% | ≥ 50% |  |  | ≥ 50% |  | >= 50% |  | ≥ 50% |  | < 50%
Clc1ccccc1C(c1ccccc1)(c1ccccc1)n1ccnc1 [CLOTRIMAZOLE] |  |  |  |  |  | 40% |  |  |  |  |  |  |  |  |  |  |  |  |  | 
Clc1cnc(Oc2ccc(Oc3ncc(Cl)cc3Cl)cc2)c(Cl)c1 |  |  |  |  |  |  |  |  |  |  |  |  |  |  |  |  | 2 |  | 2 | 
